HIF act: HIF pathway transcriptional activation | hit rate 0.32% among 300,000 | activation, % at 7.5 µM (by protocol) | U2OS HRE-luciferase reporter, luminescence; normalized: DMSO 0%, desferrioxamine 100%;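 active = mean activation of at least 10% of the iron chelator positive control signal, with at least half of replicates also reaching 10%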
CR mimetic SO: yeast age-related superoxide inhibition as caloric restriction mimetic; S. cerevisiae aged cells, superoxide DHE fluorescence; hits give low values; superoxide response (% of plate mean), % at 10 µM; hit rate 0.18% among 330,000; AID 2690;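 active = superoxide response under a set limit, about three screen SD below normal, cut at about 65% in these data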;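 also: yeast aged for seven days with compound at 30 °C before DHE staining; 100% = average MFI of all compound-treated wells on the plate with controls excluded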
AI-2 QS mod: Vibrio harveyi AI-2 quorum sensing modulation; Vibrio harveyi JMH597 AI-2 luminescence/OD600 ratio, 9 h; hits give low values; strain lacks LuxN and CqsS sensors; 0 = neutral-control median; activity change, % at 7.5 µM; hit rate 0.4% among 300,000; in the data active = activity change below about -75%, passing the limit was not always enough;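 also: luminescence divided by OD600 gain over 9 h not by final OD600 alone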
T cruzi inh: blocks replication of Trypanosoma cruzi. T. cruzi beta-gal in NIH3T3, luminescence, 90 h. inhibition, % (concentration not given with the values). hit rate 1.4% among 300,000. AID 1885;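 active = mean inhibition across valid replicates above about 55%, limit read from the data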;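 also: signal also drops with host cell toxicity which is not excluded here; 0% = plate median of DMSO wells and 100% = zero luminescence signal; higher percent means less beta-gal luminescence so fewer parasites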
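System: NIH/3T3 fibroblasts plus reporter T. cruzi. Medium: DMEM plus 2% FBS. Probe or stimulus: 5000 reporter trypomastigotes per well. Compound: single 50 nL compound addition per well in DMSO. Incubation: co-culture of at least 90 h after 3 h attachment. Detection: GalScreen β-gal luminescence, detergent lysis, 60 min. Evaluation: parasite load inhibition, %.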
V-ATPase pH: regulators of yeast V-ATPase proton transport; S. cerevisiae, pHLuorin cytosolic pH fluorescence; response, % at 10 µM; hit rate 0.37% among 350,000; in the data active = response mostly above about 7.3%, no sharp cut-off; inactive = mostly below about 5.4%; also: actives read high
NRP1-CendR mod: modulators of CendR peptide binding to human neuropilin-1. O14786. hit rate 0.85% among 360,000. FAM-RPARPAR peptide binding to NRP-1, fluorescence polarization. inhibition, % at 25 µM;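 active = inhibition or corrected inhibition above about 18%, plus a signal ratio from 0.5 to 1.5, limit read from the data, passing the limit was not always enough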
Target sequence (O14786 whole entry, looked up): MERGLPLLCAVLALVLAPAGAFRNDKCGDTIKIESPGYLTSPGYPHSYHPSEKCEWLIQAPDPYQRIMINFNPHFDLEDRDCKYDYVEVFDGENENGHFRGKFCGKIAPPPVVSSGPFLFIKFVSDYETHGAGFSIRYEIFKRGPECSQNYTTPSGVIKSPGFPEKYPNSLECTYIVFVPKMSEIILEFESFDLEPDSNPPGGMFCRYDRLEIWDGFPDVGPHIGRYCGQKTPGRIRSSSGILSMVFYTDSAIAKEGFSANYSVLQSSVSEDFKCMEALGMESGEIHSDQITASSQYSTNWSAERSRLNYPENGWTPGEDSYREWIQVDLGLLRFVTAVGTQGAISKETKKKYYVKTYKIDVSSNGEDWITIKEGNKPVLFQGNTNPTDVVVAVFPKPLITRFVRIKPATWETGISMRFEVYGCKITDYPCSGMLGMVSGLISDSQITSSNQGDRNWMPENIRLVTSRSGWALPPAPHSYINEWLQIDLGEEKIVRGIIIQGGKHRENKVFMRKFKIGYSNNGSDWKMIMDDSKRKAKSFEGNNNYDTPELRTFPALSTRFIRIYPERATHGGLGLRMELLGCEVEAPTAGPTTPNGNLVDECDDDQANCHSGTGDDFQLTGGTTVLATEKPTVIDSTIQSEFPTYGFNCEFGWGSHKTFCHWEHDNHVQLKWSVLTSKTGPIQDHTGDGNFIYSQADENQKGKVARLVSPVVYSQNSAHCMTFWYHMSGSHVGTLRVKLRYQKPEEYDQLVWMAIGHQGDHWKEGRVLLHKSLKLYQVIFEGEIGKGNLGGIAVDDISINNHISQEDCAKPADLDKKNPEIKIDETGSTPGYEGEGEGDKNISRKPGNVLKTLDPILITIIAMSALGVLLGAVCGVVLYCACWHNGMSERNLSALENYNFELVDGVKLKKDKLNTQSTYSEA
An asterisk follows results filed as active. Rows were chosen to be rich in hits. Some 3% of all compounds tested hit in one or more screens of this group.

What do the screens show for `Cc1cc2c(=O)[nH]cnc2s1`?
HIF act: 0; CR mimetic SO: 82; AI-2 QS mod: 19; T cruzi inh: 3; V-ATPase pH: 3; NRP1-CendR mod: 43*

What do the screens show for `CC(C)(C)c1nc(SCC(=O)NCc2ccco2)c2ccccc2n1`?
HIF act: 0; CR mimetic SO: 97; AI-2 QS mod: 0; T cruzi inh: 17; V-ATPase pH: 4; NRP1-CendR mod: 26*

What do the screens show for `CC1CCCC(NC(=O)CCn2c(=S)oc3ccccc32)C1C` (stereo unspecified)?
HIF act: 0; CR mimetic SO: 117; AI-2 QS mod: 8; T cruzi inh: 14; V-ATPase pH: 1; NRP1-CendR mod: 4

How did CCN1CCN(c2ccc(S(=O)(=O)N3CCCCC3)cc2NC(=O)c2ccc(C)o2)CC1 do in these assays?
HIF act: 0; CR mimetic SO: 96; AI-2 QS mod: -4; T cruzi inh: 55*; V-ATPase pH: -3; NRP1-CendR mod: -4

Results for CCOc1cc(N2CCOCC2)c(OCC)cc1NC(C)C(=O)N1CCC(C)CC1 (stereo unspecified) ?
HIF act: 29*; CR mimetic SO: 95; AI-2 QS mod: 7; T cruzi inh: 43; V-ATPase pH: 6; NRP1-CendR mod: 0

Results for O=C(NC1CCN(Cc2ccccc2)CC1)c1ccc(S(=O)(=O)NCc2ccco2)cc1 ?
HIF act: 0; CR mimetic SO: 82; AI-2 QS mod: 28; T cruzi inh: 73*; V-ATPase pH: 1; NRP1-CendR mod: -5

How did COc1ccc(CSc2nnc3[nH]c(=O)cc(N)n23)cc1 do in these assays?
HIF act: 0; CR mimetic SO: 110; AI-2 QS mod: -80*; T cruzi inh: -9; V-ATPase pH: 0; NRP1-CendR mod: -5

Results for NC(=O)c1c(N)sc(=S)n1CC1CCCO1 (stereo unspecified) ?
HIF act: -1; CR mimetic SO: 93; AI-2 QS mod: 7; T cruzi inh: 11; V-ATPase pH: 1; NRP1-CendR mod: 6

Results for Cc1cccc(NC(=O)c2ccc(OC3CSC3)cc2)c1 ?
HIF act: 0; CR mimetic SO: 96; AI-2 QS mod: 3; T cruzi inh: 7; V-ATPase pH: 4; NRP1-CendR mod: -8

Results for CCCCCCCCCOC(=O)C(CC(=O)O)N1CCOCC1 (stereo unspecified) ?
HIF act: 0; CR mimetic SO: 105; AI-2 QS mod: 21; T cruzi inh: -29; V-ATPase pH: -1; NRP1-CendR mod: 32*

What do the screens show for `CCc1cc(=O)oc2cc(OCC(=O)N3CCC[C@H]3C(=O)O)ccc12`?
HIF act: 0; CR mimetic SO: 87; AI-2 QS mod: 12; T cruzi inh: -3; V-ATPase pH: 0; NRP1-CendR mod: 6

Results for CCC/C(O)=C1\C(=O)CC(C)(C)CC1=NCc1ccccc1 ?
HIF act: 77*; CR mimetic SO: 98; AI-2 QS mod: 20; T cruzi inh: 19; V-ATPase pH: -6; NRP1-CendR mod: -11

What do the screens show for `Nc1ncnc2c1ncn2[C@@H]1O[C@H](C(=O)NCCCN2CCCC2=O)[C@@H](O)[C@H]1O`?
NRP1-CendR mod: -2

Results for Cc1ccccc1-c1cc(C(=O)NCc2cccc(Br)c2)n(CC2CC(c3cccnc3)=NO2)n1 (stereo unspecified) ?
CR mimetic SO: 95; V-ATPase pH: -2; NRP1-CendR mod: 24*

How did CN(CC(=O)Nc1ccccc1Cl)C(=O)COC(=O)c1ccc(Cl)cc1[N+](=O)[O-] do in these assays?
HIF act: 0; CR mimetic SO: 110; AI-2 QS mod: -94*; T cruzi inh: -7; V-ATPase pH: -2; NRP1-CendR mod: -6

Results for O=C(N/N=C/c1cc(Br)ccc1OC(=O)c1ccc(Br)cc1)c1ccncc1 ?
HIF act: 19*; CR mimetic SO: 106; AI-2 QS mod: -4; T cruzi inh: -6; V-ATPase pH: -2; NRP1-CendR mod: -12

Results for COc1ccc(C(=O)NCC(C)NC(=O)c2ccc(OC)c(Br)c2)cc1Br (stereo unspecified) ?
HIF act: 0; CR mimetic SO: 97; AI-2 QS mod: 26; T cruzi inh: 9; V-ATPase pH: 0; NRP1-CendR mod: -2

What do the screens show for `COc1cc2cc(Oc3ccc4ccc(=O)oc4c3)c(=O)oc2cc1OC(=O)/C=C/c1ccccc1`?
HIF act: 0; CR mimetic SO: 101; AI-2 QS mod: 13; T cruzi inh: -9; V-ATPase pH: 5; NRP1-CendR mod: 27*

Results for C(=N\Nc1nc2ccccc2[nH]1)/c1cccc2nccnc12 ?
HIF act: 47*; CR mimetic SO: 104; AI-2 QS mod: -4; T cruzi inh: 13; V-ATPase pH: -2; NRP1-CendR mod: -8

Results for Cc1ccc(C)c(N2CN(Cc3cccnc3)CNC2=S)c1 ?
HIF act: 0; CR mimetic SO: 96; AI-2 QS mod: 19; T cruzi inh: 61*; V-ATPase pH: 0; NRP1-CendR mod: -6

What do the screens show for `COC(=O)CC1C(=O)NC2CCCCC2N1C(=O)c1ccccc1` (stereo unspecified)?
HIF act: 0; CR mimetic SO: 89; AI-2 QS mod: 17; T cruzi inh: -2; V-ATPase pH: 2; NRP1-CendR mod: 0

Results for CCCOc1ccc(C(=O)NNC(=S)NC(=O)c2cccs2)cc1 ?
HIF act: -1; CR mimetic SO: 270; AI-2 QS mod: inconclusive; T cruzi inh: 21; V-ATPase pH: 2; NRP1-CendR mod: 14

What do the screens show for `Cc1ccc(/C=N/Nc2ccnc3cc(Cl)ccc23)c(C)c1`?
HIF act: -1; CR mimetic SO: 101; AI-2 QS mod: 1; T cruzi inh: 68*; V-ATPase pH: -1; NRP1-CendR mod: 4

Results for O=C(N/N=C/c1c[nH]c2ccccc12)c1cc(-c2ccc(-c3ccccc3)cc2)n[nH]1 ?
HIF act: 1; CR mimetic SO: 104; AI-2 QS mod: 15; T cruzi inh: 33; V-ATPase pH: -1; NRP1-CendR mod: -12

What do the screens show for `Cc1ccc(/C=N/Nc2nnc(Cc3ccccc3)c(=O)[nH]2)o1`?
HIF act: 0; CR mimetic SO: 104; AI-2 QS mod: -5; T cruzi inh: 6; V-ATPase pH: -2; NRP1-CendR mod: 12

Results for S=C(Nc1ccc2nsnc2c1)N1CCCCCC1 ?
HIF act: 0; CR mimetic SO: 104; AI-2 QS mod: 10; T cruzi inh: 23; V-ATPase pH: -3; NRP1-CendR mod: 45*

What do the screens show for `C=CCn1cc(/C=C/c2cc[n+](C)cc2)c2ccccc21`?
HIF act: 2; CR mimetic SO: 97; AI-2 QS mod: -4; T cruzi inh: 55*; V-ATPase pH: 1; NRP1-CendR mod: 131

What do the screens show for `O=C(O)CCCC(=O)Nc1ccccc1Oc1ccccc1`?
HIF act: 0; CR mimetic SO: 115; AI-2 QS mod: 26; T cruzi inh: -7; V-ATPase pH: 0; NRP1-CendR mod: -10

How did COc1ccc(N2CCN(c3ccc(N4C(=O)COCC4=O)cc3[N+](=O)[O-])CC2)cc1 do in these assays?
HIF act: 0; CR mimetic SO: 103; AI-2 QS mod: 8; T cruzi inh: -24; V-ATPase pH: -2; NRP1-CendR mod: -4

Results for O=C(N/N=C/c1cccnc1)c1cccc(NC(=O)c2cccc(Br)c2)c1 ?
HIF act: 1; CR mimetic SO: 85; AI-2 QS mod: 19; T cruzi inh: 11; V-ATPase pH: 0; NRP1-CendR mod: -2

Assay outcomes deposited in PubChem BioAssay by several laboratories.
